Columns and labels:
Adenosine A3 = molecular target: T1, Adenosine A3 (Homo sapiens, UniProt P0DMS8); assay: radioligand binding displacement; conditions: read-out: % inhibition at 10 μM
T1 sequence (P0DMS8 1-318): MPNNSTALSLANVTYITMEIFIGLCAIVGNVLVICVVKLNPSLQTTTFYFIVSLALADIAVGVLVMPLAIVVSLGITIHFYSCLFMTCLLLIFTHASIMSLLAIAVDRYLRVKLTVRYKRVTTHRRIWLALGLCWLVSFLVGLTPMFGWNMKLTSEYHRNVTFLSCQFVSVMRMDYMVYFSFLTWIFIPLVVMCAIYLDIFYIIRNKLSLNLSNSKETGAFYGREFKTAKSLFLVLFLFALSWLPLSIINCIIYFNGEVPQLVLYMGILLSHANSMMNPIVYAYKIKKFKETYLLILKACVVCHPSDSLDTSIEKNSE
Procedure, shortened: (§1)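 Off-target screen by radioligand binding displacement, run per published methods with reference standards in each assay. […] Recombinant human targets were expressed in CHO-K1 cells (A3, dopamine transporter), Sf9 insect cells (α2A), CHO cells (DOP) and MDCK cells (norepinephrine transporter). IC50, where determined, came from non-linear least-squares regression.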

[1] = molecular target: Norepinephrine transporter (Homo sapiens, UniProt P23975); assay: radioligand binding displacement
Procedure, shortened: as §1

hmGluR2/hCaR* = assay: fluorescence-based functional assay, HEK […] cells; type: cell-based, Homo sapiens; conditions: read-out: Effect; positive allosteric modulator; with 0.02 μM DCG-IV as agonist

Sequence of Norepinephrine transporter (P23975 whole entry): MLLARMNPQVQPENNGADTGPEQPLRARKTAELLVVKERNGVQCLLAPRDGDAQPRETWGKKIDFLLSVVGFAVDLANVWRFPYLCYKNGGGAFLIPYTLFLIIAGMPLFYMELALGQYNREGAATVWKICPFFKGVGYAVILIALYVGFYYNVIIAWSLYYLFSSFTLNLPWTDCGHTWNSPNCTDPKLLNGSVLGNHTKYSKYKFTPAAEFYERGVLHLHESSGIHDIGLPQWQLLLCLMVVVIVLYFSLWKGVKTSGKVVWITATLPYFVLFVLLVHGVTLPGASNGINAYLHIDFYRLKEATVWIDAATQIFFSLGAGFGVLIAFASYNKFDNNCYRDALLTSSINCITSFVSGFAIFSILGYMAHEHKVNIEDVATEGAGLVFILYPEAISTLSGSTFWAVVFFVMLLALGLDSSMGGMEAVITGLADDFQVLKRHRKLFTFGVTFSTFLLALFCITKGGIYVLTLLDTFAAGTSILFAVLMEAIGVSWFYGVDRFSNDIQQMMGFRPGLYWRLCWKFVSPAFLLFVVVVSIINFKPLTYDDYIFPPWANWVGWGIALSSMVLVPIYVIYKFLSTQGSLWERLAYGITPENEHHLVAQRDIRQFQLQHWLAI

`Cc1cc(-c2nc(CN3CCNCC3)no2)cc2c1C(=O)N(Cc1ccc(OC(F)(F)F)cc1)C2` [AZD8529, 7-methyl-5-(3-piperazin-1-ylmethyl-[1,2,4]oxadiazol-5-yl)-2-(4-trifluoromethoxybenzyl)-2,3-dihydroisoindol-1-one] showed an inhibition at 10 µM (Adenosine A3) of 51%, an IC50 [1] of 4.73 µM and an EC50 (hmGluR2/hCaR*) of 0.285 ± 0.02 µM.
